Reference: ChEMBL document CHEMBL3091313, “Amino acids derived benzoxazepines: design, synthesis and antitumor activity” (Bioorg Med Chem Lett, 2013)
Active and inactive are the calls of the source. No cut-off for these calls is given here.

Columns and labels:
MDA-MB-231 [1] = assay: Cell cycle arrest in human MDA-MB-231 cells assessed as accumulation at S phase at 1 uM after 24 hrs using propidium iodide staining by flow cytometry (reference value: 28.59 %); format: functional
MDA-MB-231 [2] = assay: Cell cycle arrest in human MDA-MB-231 cells assessed as accumulation at G1 phase at 1 uM after 24 hrs using propidium iodide staining by flow cytometry (reference value: 52.67 %); format: functional
MDA-MB-231 [3] = assay: Cell cycle arrest in human MDA-MB-231 cells assessed as apoptosis at 1 uM after 24 hrs using propidium iodide staining by flow cytometry (reference value: 0.10 %); format: functional
MCF7 [4] = assay: Induction of apoptosis in human MCF7 cells assessed as phosphatidylserine exposure after 24 hrs using annexin V/PI staining by flow cytometry; format: functional, cell-based
How it was run: (§1)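 MCF-7 cells were exposed to vehicle or the indicated compound concentrations for 24 h. Phosphatidylserine exposure was then measured by flow cytometry after staining with FITC-labelled Annexin V and propidium iodide. Apoptotic cell fractions were read from dot plots relative to vehicle.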

MCF7 [5] = assay: Induction of apoptosis in human MCF7 cells assessed as DNA fragmentation after 24 hrs by ELISA; format: functional, cell-based
How it was run: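 MCF-7 cells were treated with compound, with 4-OHT alongside. DNA fragmentation was quantified after 24 h and expressed relative to a positive control set at 100%. Data are mean ± SEM of three independent experiments.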

MCF7 [6] = assay: Induction of apoptosis in human MCF7 cells assessed as late apoptotic cells at 5 uM after 24 hrs using annexin V/PI staining by flow cytometry (reference value: 6.46 %); format: functional; how it was run: as §1
MCF7 [7] = assay: Induction of apoptosis in human MCF7 cells assessed as early apoptotic cells at 5 uM after 24 hrs using annexin V/PI staining by flow cytometry (reference value: 3.19 %); format: functional
MCF7 [8] = assay: Induction of apoptosis in human MCF7 cells assessed as late apoptotic cells at 1 uM after 24 hrs using annexin V/PI staining by flow cytometry (reference value: 6.46 %); format: functional; how it was run: as §1
[9] = Safety index, ratio of IC50 for HEK293 cells to IC50 for human MCF7 cells; format: toxicity, cell-based; settings: HEK293 cells versus MCF7 cells, read-out: Ratio IC50
How it was run: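 Cell death was assessed by MTT assay after 72 h exposure. The ratio was calculated as the HEK-293 IC50 divided by the MCF-7 EC50.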

MDA-MB-231 [10] = assay: Antiproliferative activity against human MDA-MB-231 cells after 72 hrs by MTT assay; format: functional, cell-based; settings: MDA-MB-231, 72 h
How it was run: (§2)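 MCF-7 (ER+ve) and MDA-MB-231 (ER-ve) breast cancer cells were exposed to compound or vehicle. Viability was read by MTT and expressed as % cell death versus vehicle, with 4-hydroxytamoxifen as positive control. IC50 came from three independent experiments, each in triplicate.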

MDA-MB-231 [11] = assay: Antiproliferative activity against human MDA-MB-231 cells after 48 hrs by MTT assay; format: functional, cell-based; settings: MDA-MB-231, 48 h; how it was run: as §2
[12] = Cytotoxicity against rat primary calvarial osteoblasts after 24 hrs by MTT assay; format: cell-based; settings: calvarial osteoblast
How it was run: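 Vero, HEK-293 and primary rat calvarial osteoblasts were given vehicle or a range of concentrations for 24 h. Cell death was expressed as % relative to vehicle.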

MCF7 [13] = assay: Cytotoxicity against human MCF7 cells assessed as reduction in membrane integrity at IC50 by LDH release assay; format: functional, cell-based
How it was run: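 Membrane integrity was assessed in MCF-7 cells exposed to a range of compound concentrations, by measuring LDH released into the culture medium.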

HEK293 = assay: Cytotoxicity against HEK293 cells after 24 hrs by MTT assay; format: cell-based; settings: Homo sapiens, HEK293, 72 h; in the assay text read “after 72 hrs” for “after 24 hrs”
Mus musculus = assay: Toxicity in human MCF7 cells xenografted athymic nude mouse assessed as change in body weight at 16 mg/kg/day, po for 21 days measured up to 21 days relative to vehicle-treated control; format: organism-based; parameters: route oral; settings: in vivo, 504 h
MCF7 [14] = assay: Induction of apoptosis in human MCF7 cells assessed as reduction in cell viability at 5 uM after 24 hrs by MTT assay in presence of zIEDT-FMK; format: functional, cell-based
MCF7 [15] = assay: Induction of apoptosis in human MCF7 cells assessed as reduction in cell viability at 5 uM after 24 hrs by MTT assay in presence of zVAD-FMK; format: functional, cell-based
MCF7 [16] = assay: Induction of apoptosis in human MCF7 cells assessed as increase in Bax/Bcl2 ratio at 5 uM after 6 to 24 hrs by immunoblotting method; format: functional, cell-based
MCF7 [17] = assay: Induction of apoptosis in human MCF7 cells assessed as caspase-9 cleavage at 5 uM after 6 hrs by immunoblotting method; format: functional, cell-based
MCF7 [18] = assay: Cell cycle arrest in human MCF7 cells assessed as increase in p27 protein level at 5 uM after 12 to 24 hrs by immunoblotting method; format: functional, cell-based
MCF7 [19] = assay: Cell cycle arrest in human MCF7 cells assessed as decrease in cyclin D1 mRNA level at 1 to 5 uM after 12 hrs by QRT-PCR method; format: functional, cell-based
MCF7 [20] = assay: Cell cycle arrest in human MCF7 cells assessed as decrease in E2F mRNA level at 1 to 5 uM after 12 hrs by QRT-PCR method; format: functional, cell-based
MCF7 [21] = assay: Cell cycle arrest in human MCF7 cells assessed as increase in p27 mRNA level at 1 to 5 uM after 12 hrs by QRT-PCR method; format: functional, cell-based
MCF7 [22] = assay: Cell cycle arrest in human MCF7 cells assessed as accumulation at S phase at 5 uM after 24 hrs using propidium iodide staining by flow cytometry (reference value: 24.81 %); format: functional
MCF7 [23] = assay: Cell cycle arrest in human MCF7 cells assessed as accumulation at G1 phase at 5 uM after 24 hrs using propidium iodide staining by flow cytometry (reference value: 67.73 %); format: functional
MCF7 [24] = assay: Cell cycle arrest in human MCF7 cells assessed as apoptosis at 5 uM after 24 hrs using propidium iodide staining by flow cytometry (reference value: 0.06 %); format: functional
MCF7 [25] = assay: Cell cycle arrest in human MCF7 cells assessed as accumulation at S phase at 3 uM after 24 hrs using propidium iodide staining by flow cytometry (reference value: 24.81 %); format: functional
MCF7 [26] = assay: Cell cycle arrest in human MCF7 cells assessed as accumulation at G2 phase at 1 uM after 24 hrs using propidium iodide staining by flow cytometry (reference value: 7.46 %); format: functional
MCF7 [27] = assay: Cell cycle arrest in human MCF7 cells assessed as accumulation at G1 phase at 1 uM after 24 hrs using propidium iodide staining by flow cytometry (reference value: 67.73 %); format: functional
MDA-MB-231 [28] = assay: Cell cycle arrest in human MDA-MB-231 cells assessed as accumulation at G1 phase at 5 uM after 24 hrs using propidium iodide staining by flow cytometry (reference value: 52.67 %); format: functional
MDA-MB-231 [29] = assay: Cell cycle arrest in human MDA-MB-231 cells assessed as accumulation at S phase at 3 uM after 24 hrs using propidium iodide staining by flow cytometry (reference value: 28.59 %); format: functional
MDA-MB-231 [30] = assay: Cell cycle arrest in human MDA-MB-231 cells assessed as accumulation at G2 phase at 3 uM after 24 hrs using propidium iodide staining by flow cytometry (reference value: 18.75 %); format: functional
MDA-MB-231 [31] = assay: Cell cycle arrest in human MDA-MB-231 cells assessed as accumulation at G1 phase at 3 uM after 24 hrs using propidium iodide staining by flow cytometry (reference value: 52.67 %); format: functional

SMILES: Cc1ccc(S(=O)(=O)N2Cc3ccccc3OC[C@@H]2Cc2ccc(OCCN3CCCCCC3)cc2)cc1.Cl
- Activity (MDA-MB-231 [1]): 24.81%
- Activity (MDA-MB-231 [2]): 67.73%
- Activity (MDA-MB-231 [3]): 0.6%
- Activity (MCF7 [4]): Dose-dependent effect
- Activity (MCF7 [5]): Dose-dependent effect
- Activity (MCF7 [6]): 35.77%
- Activity (MCF7 [7]): 42.51%
- Activity (MCF7 [8]): 20.15%
- selectivity ratio [9]: 16.4
- IC50 (MDA-MB-231 [10]): 4.6 µM
- IC50 (MDA-MB-231 [11]): 5.45 µM
- Activity [12]: Non-toxic
- Activity (MCF7 [13]): inactive
- IC50 (HEK293): 30 µM
- Activity (Mus musculus): Non-toxic
- Activity (MCF7 [14]): Active
- Activity (MCF7 [15]): Active
- Activity (MCF7 [16]): Active
- Activity (MCF7 [17]): Active
- Activity (MCF7 [18]): Active
- Activity (MCF7 [19]): Active
- Activity (MCF7 [20]): Active
- Activity (MCF7 [21]): Active
- Activity (MCF7 [22]): 7.34%
- Activity (MCF7 [23]): 86.22%
- Activity (MCF7 [24]): 2.86%
- Activity (MCF7 [25]): 6.18%
- Activity (MCF7 [26]): 6.97%
- Activity (MCF7 [27]): 74.1%
- Activity (MDA-MB-231 [28]): 75.82%
- Activity (MDA-MB-231 [29]): 18.64%
- Activity (MDA-MB-231 [30]): 8.08%
- Activity (MDA-MB-231 [31]): 73.31%
